INS-1E rescue – protection of INS-1E cells from cytokine death, primary screen, ATP luminescence, single point; AID 488910, 2010; protection from cytokine-induced ATP loss, % at 10 µM; INS-1E cytokine-induced death, 48 h; normalised: neutral wells 0, positive control 100; hit rate 0.1% among 20,000;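 active = mean replicate protection from cytokine-induced ATP loss at least 50% and at least 75% of replicates each reaching 50%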
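assay system = INS-1E rat insulinoma cells | amount = 8000 cells per well | medium = phenol-red-free RPMI with 5% fetal bovine serum | doses = one compound concentration, pin transfer | timing = 48 h cytokine plus compound treatment, 10 min reagent incubation | also added = IL-1β, TNF-α and IFN-γ cytokine mix | signal = CellTiter-Glo luminescence measuring cellular ATP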
T cruzi HTS – inhibitors of intracellular Trypanosoma cruzi, primary screen, cell-based, plate reader, single point, set 2; hit rate 4.9% among 22,000; activity score (inhibition), % at 5.01 µM; intracellular Trypanosoma cruzi in host cells; in the data active = activity score above about 55%;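 note: parasites and compound incubated about four days before reading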
A1 apoptosis 2 – A1 inhibitors via caspase activation, primary screen, cell-based, luminescence, HTS, two replicates | MEF A1-2A-BIM cells, caspase-Glo luminescence, 3 h; percent of clofoctol response, DMSO zero | caspase activation, % (concentration not given with the values) | 24,000 tested, under 10 active | AID 2465, 2010; in the data active = caspase activation above about 5.9%
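Evaluation: Caspase-3/7 activity from luminescence increase | Assay system: A1-2A-BIM mouse embryonic fibroblasts | Quantity: 2500 MEF cells/well | Medium: RPMI-1640 plus 10% FBS | Detection: Caspase-Glo 3/7 luminescence, 1 h at room temperature | Dosing: 50 nL compound per well, pinned | Timing: Cells settled overnight, compound exposure 3 h at 37 °C, 5% CO2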
Of the large screens only hits and unclear results are named; the others gave an inactive call. The full list was thinned out, with hits kept by preference.

C[C@H](CO)N1C[C@H](C)[C@H](CN(C)C(=O)C2CCCCC2)OCCCC[C@H](C)Oc2ccc(NC(=O)NC3CCCCC3)cc2C1=O	none (no result: INS-1E rescue, T cruzi HTS)
COc1ccc(/C=N/NC(=O)CCCCC(=O)NO)cc1OC	none (no result: A1 apoptosis 2)
Cc1noc(C)c1S(=O)(=O)Nc1cccc2c1O[C@H](CN(C)Cc1ccncc1)[C@H](C)CN([C@H](C)CO)C2=O	none
C[C@@H]1CCCCO[C@@H](CN(C)Cc2ccccc2)[C@@H](C)CN([C@H](C)CO)C(=O)c2cc(NC(=O)Nc3ccc(F)cc3)ccc2O1	T cruzi HTS 62 (no result: A1 apoptosis 2)
C[C@@H]1CN([C@@H](C)CO)C(=O)c2cc(NS(=O)(=O)c3ccccc3)ccc2O[C@H]1CN(C)S(=O)(=O)c1cccs1	none
C[C@H]1CN([C@@H](C)CO)C(=O)c2cccc(NC(=O)c3nc4ccccc4s3)c2O[C@@H]1CN(C)Cc1ccc(Cl)c(Cl)c1	T cruzi HTS 65
C[C@H](CO)N1C[C@H](C)[C@H](CN(C)S(=O)(=O)c2cn(C)cn2)OCCCC[C@H](C)Oc2ccc(NC(=O)CCC(F)(F)F)cc2C1=O	none (no result: INS-1E rescue, T cruzi HTS)
C[C@@H]1CN([C@@H](C)CO)C(=O)Cc2cc(N(C)C)ccc2O[C@@H]1CN(C)Cc1ccc(C(F)(F)F)cc1	none
COc1ccc(NC(=O)Nc2ccc3c(c2)C(=O)N([C@@H](C)CO)C[C@@H](C)[C@@H](CN(C)CC2CCCCC2)OCCCC[C@H](C)O3)cc1	none (no result: INS-1E rescue, T cruzi HTS)
C[C@H]1CN([C@@H](C)CO)C(=O)Cc2cc(NC(=O)Nc3ccc(C(F)(F)F)cc3)ccc2O[C@@H]1CN(C)Cc1ccc(-c2ccccc2)cc1	T cruzi HTS 70 (no result: A1 apoptosis 2)
C[C@@H]1CN([C@@H](C)CO)C(=O)c2cccc(NC(=O)c3nc4ccccc4s3)c2O[C@H]1CN(C)Cc1ccc(-c2ccccc2)cc1	T cruzi HTS 71 (no result: A1 apoptosis 2)
C[C@@H]1CN([C@H](C)CO)C(=O)c2cccc(NC(=O)c3ccc(-c4nccs4)cc3)c2O[C@H]1CN(C)Cc1ccc(C(=O)Nc2ccccc2N)cc1	none
O=C(O)c1ccc(/C=N/NC(=O)c2ccccn2)cc1	none (no result: A1 apoptosis 2)
C[C@H]1CN([C@@H](C)CO)C(=O)Cc2cc(NC(=O)Nc3cccc4ccccc34)ccc2O[C@@H]1CN(C)C(=O)Nc1ccc2c(c1)OCO2	none (no result: A1 apoptosis 2)
COCCOC(=O)N1C(=O)[C@@]2(c3ccccc31)[C@H](C(=O)N1CCN(c3ncccn3)CC1)[C@H]1C(=O)O[C@H](c3ccccc3)[C@H](c3ccccc3)N1[C@@H]2c1ccccc1OCCO	none (no result: INS-1E rescue, T cruzi HTS)
COc1ccc(S(=O)(=O)N(C)C[C@H]2OCc3cnnn3CCCC(=O)N([C@@H](C)CO)C[C@@H]2C)cc1	none (no result: INS-1E rescue, A1 apoptosis 2)
O=C1C2C=C(Br)[C@H](C[C@@H]2OCCCCCCO)[C@@]12CO2	none (no result: INS-1E rescue, T cruzi HTS)
C[C@H](CO)N1C[C@H](C)[C@H](CN(C)Cc2ccc(C(F)(F)F)cc2)Oc2c(NC(=O)Nc3ccc4c(c3)OCO4)cccc2C1=O	none (no result: A1 apoptosis 2)
C=CCNC(=O)[C@H]1[C@@H]2C(=O)O[C@@H](c3ccccc3)[C@@H](c3ccccc3)N2[C@@H](c2ccc(OCCO)cc2)[C@]12C(=O)N(C(=O)OCCOC)c1ccc(C#CC3=CCCCC3)cc12	none (no result: INS-1E rescue, T cruzi HTS)
COc1ccc(-c2cn(CC(=O)N3CCOCC3)nn2)cc1OC	none (no result: INS-1E rescue, T cruzi HTS)
C[C@@H]1CN([C@H](C)CO)C(=O)c2cc(NC(=O)Nc3ccc(C(F)(F)F)cc3)ccc2O[C@H]1CN(C)S(=O)(=O)c1ccccc1	T cruzi HTS 70
C[C@@H]1CN([C@H](C)CO)C(=O)Cc2cc(NC(=O)Cc3cn(C)c4ccccc34)ccc2O[C@H]1CN(C)Cc1ccncc1	none
C[C@H]1CN([C@@H](C)CO)C(=O)Cc2cc(NC(=O)CCCCCC(=O)Nc3ccccc3N)ccc2O[C@H]1CN(C)C(=O)Nc1ccc(C(F)(F)F)cc1	none (no result: INS-1E rescue, T cruzi HTS)
C[C@@H]1CN([C@@H](C)CO)C(=O)Cc2cc(NC(=O)Cc3ccccc3)ccc2O[C@@H]1CN(C)Cc1ccccc1	none (no result: A1 apoptosis 2)
C[C@@H]1CN([C@@H](C)CO)C(=O)Cc2cc(NC(=O)Cc3cn(C)c4ccccc34)ccc2O[C@@H]1CN(C)Cc1ccncc1	T cruzi HTS 65
C[C@@H]1CN([C@@H](C)CO)C(=O)Cc2cc(NC(=O)Nc3ccc(F)cc3)ccc2O[C@@H]1CN(C)Cc1ccc(-c2ccccc2)cc1	T cruzi HTS 61
C[C@@H]1CN([C@H](C)CO)C(=O)Cc2cc(NS(=O)(=O)c3ccc(Cl)cc3)ccc2O[C@@H]1CN(C)Cc1ccc(-c2ccccc2)cc1	T cruzi HTS 67 (no result: A1 apoptosis 2)
Cc1ccc(S(=O)(=O)Nc2ccc3c(c2)CC(=O)N([C@H](C)CO)C[C@H](C)[C@H](CN(C)Cc2ccccc2)O3)cc1	none
COc1ccc(S(=O)(=O)Nc2ccc3c(c2)CC(=O)N([C@H](C)CO)C[C@H](C)[C@H](CN(C)Cc2ccc(Oc4ccccc4)cc2)O3)cc1	none (no result: A1 apoptosis 2)
C[C@H](CO)N1C[C@H](C)[C@@H](CN(C)Cc2ccc(C(=O)O)cc2)Oc2c(NC(=O)Nc3ccc(C(F)(F)F)cc3)cccc2C1=O	none
C[C@H](CO)N1C[C@H](C)[C@@H](CN(C)C(=O)Nc2ccc(C(F)(F)F)cc2)Oc2c(NC(=O)Nc3ccc(C(F)(F)F)cc3)cccc2C1=O	T cruzi HTS 78
O=C(CCCCCCC(=O)Nc1ccccc1O)N/N=C/c1ccc(S(=O)(=O)O)o1	none
C[C@H]1CN([C@@H](C)CO)C(=O)c2cccc(NC(=O)Nc3ccc(C(F)(F)F)cc3)c2O[C@@H]1CN(C)C(=O)Nc1ccc(C(F)(F)F)cc1	none
Cc1noc(C)c1NC(=O)Nc1ccc2c(c1)C(=O)N([C@@H](C)CO)C[C@@H](C)[C@H](CN(C)C(=O)C1CCCCC1)OCCCC[C@@H](C)O2	none (no result: INS-1E rescue, T cruzi HTS)
Cc1ccc(S(=O)(=O)N(C)C[C@@H]2Oc3c(NS(=O)(=O)c4cn(C)cn4)cccc3C(=O)N([C@@H](C)CO)C[C@@H]2C)cc1	none (no result: A1 apoptosis 2)
C[C@@H]1CN([C@H](C)CO)C(=O)c2cccc(NC(=O)Nc3ccc(C(F)(F)F)cc3)c2O[C@@H]1CN(C)C(=O)NC1CCCCC1	T cruzi HTS 82
C[C@@H]1CN([C@@H](C)CO)C(=O)Cc2cc(NC(=O)NC3CCCCC3)ccc2O[C@@H]1CN(C)Cc1ccc(Cl)c(Cl)c1	none (no result: A1 apoptosis 2)
COc1ccc(CN(C)C[C@H]2Oc3ccc(NC(=O)Nc4ccc(C(F)(F)F)cc4)cc3CC(=O)N([C@@H](C)CO)C[C@H]2C)cc1	T cruzi HTS 68
C[C@@H]1CCCCO[C@H](CN(C)S(=O)(=O)c2cccs2)[C@H](C)CN([C@H](C)CO)C(=O)c2cc(NC(=O)Nc3ccccc3)ccc2O1	none (no result: INS-1E rescue, T cruzi HTS)
O=C(NCCO)C1=C[C@H](Oc2ccccc2I)[C@@H](O)[C@H](N(Cc2ccco2)C(=O)Cc2ccccc2)C1	none (no result: INS-1E rescue, T cruzi HTS)
COc1ccc(NC(=O)Nc2ccc3c(c2)CC(=O)N([C@H](C)CO)C[C@@H](C)[C@@H](CN(C)Cc2ccc(C(F)(F)F)cc2)O3)cc1	T cruzi HTS 67 (no result: A1 apoptosis 2)
C[C@H]1CN([C@@H](C)CO)C(=O)c2cccc(NC(=O)NC3CCCCC3)c2O[C@@H]1CN(C)C(=O)Nc1ccc(C(F)(F)F)cc1	none
C[C@H](CO)N1C[C@H](C)[C@H](CN(C)Cc2ccccc2)Oc2ccc(NC(=O)Cc3cn(C)c4ccccc34)cc2CC1=O	none
